Data published in ChEMBL document CHEMBL1137729, “Synthesis, evaluation and 3D QSAR analysis of novel estradiol-RGD octapeptide conjugates with oral anti-osteoporosis activity” (Eur J Med Chem, 2009).
Each block holds one compound with its values, some of them ahead of it. The source made the active and inactive calls. The rule behind the calls is not given here. Residues, ends and D or L forms follow the SMILES beside them. *: point of attachment. Succinyl(O17-estradiol) = C[C@]12CC[C@@H]3c4ccc(O)cc4CC[C@H]3[C@@H]1CC[C@@H]2OC(=O)CCC(=O)*

What was measured:
[1] = Stability in presence of pepsin at 37 degC after 90 mins; type: ADME; settings: isolated protein, 1.5 h
Mus musculus [2] = assay: Antiosteoporosis activity in ovariectomized ICR mouse assessed as calcium level in serum at 110.3 nmol/kg, po treated for 4 weeks measured after 1 day of last treatment by o-methyl-phenolphthalein method; type: functional
Summary of the method: (§1)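 Ovariectomized female mice dosed orally with 110.3 nmol/kg in 0.5% carboxymethylcellulose once daily for 4 weeks, starting day 5 after surgery. Blood taken from the orbit the day after the last dose, stood 30 min, centrifuged 3000g for 20 min, serum stored at −20 °C. Calcium read by o-methylphenolphthalein complexone; phosphorus by molybdenum blue.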

Mus musculus [3] = assay: Antiosteoporosis activity in ovariectomized ICR mouse assessed as phosphorous level in serum at 110.3 nmol/kg, po treated for 4 weeks measured after 1 day of last treatment by molybdenum blue method; type: functional; summary of the method: as §1
Mus musculus [4] = assay: Antiosteoporosis activity in ovariectomized ICR mouse assessed as weight of dry femur at 110.3 nmol/kg, po treated for 4 weeks measured after 1 day of last treatment; type: functional
Summary of the method: (§2)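 Left femur taken the day after the last dose, cleaned of muscle, length measured, defatted in chloroform–methanol (2:1, 2×3 h), dried 120 °C 6 h and weighed, ashed 800 °C 8 h and weighed. Mineral content = ash/dry weight; femur ash dissolved in 6 N HCl, diluted, calcium by o-methylphenolphthalein complexone. n = 12.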

Mus musculus [5] = assay: Antiosteoporosis activity in ovariectomized ICR mouse assessed as weight of femur ash at 110.3 nmol/kg, po treated for 4 weeks measured after 1 day of last treatment; type: functional
Summary of the method: as §2, with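 “Female mice, ovariectomized (sham: laparotomy only); from day 5 post-surgery dosed orally once daily with 110.3 nmol/kg in 0.2 ml 0.5% carboxymethylcellulose for 4 weeks (vehicle to OVX/sham). Left” for “Left”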

Mus musculus [6] = assay: Antiosteoporosis activity in ovariectomized ICR mouse assessed as length of femur at 110.3 nmol/kg, po treated for 4 weeks measured after 1 day of last treatment; type: functional
Summary of the method: as §2, with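 “Female mice, ovariectomized (sham: laparotomy only); from day 5 post-surgery dosed orally once daily with 110.3 nmol/kg in 0.2 ml 0.5% carboxymethylcellulose for 4 weeks (vehicle to OVX/sham). Left” for “Left”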

Mus musculus [7] = assay: Antiosteoporosis activity in ovariectomized ICR mouse assessed as calcium content in femur at 110.3 nmol/kg, po treated for 4 weeks measured after 1 day of last treatment by o-methyl-phenolphthalein; type: functional
Summary of the method: as §2, with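 “Female mice, ovariectomized (sham: laparotomy only); from day 5 post-surgery dosed orally once daily with 110.3 nmol/kg in 0.2 ml 0.5% carboxymethylcellulose for 4 weeks (vehicle to OVX/sham). Left” for “Left”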

Mus musculus [8] = assay: Antiosteoporosis activity in ovariectomized ICR mouse assessed as phosphorous content in femur at 110.3 nmol/kg, po treated for 4 weeks measured after 1 day of last treatment by molybdenum blue method; type: functional
Mus musculus [9] = assay: Antiosteoporosis activity in ovariectomized ICR mouse assessed as mineral content in femur at 110.3 nmol/kg, po treated for 4 weeks measured after 1 day of last treatment; type: functional
Summary of the method: as §2, with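 “Female mice, ovariectomized (sham: laparotomy only); from day 5 post-surgery dosed orally once daily with 110.3 nmol/kg in 0.2 ml 0.5% carboxymethylcellulose for 4 weeks (vehicle to OVX/sham). Left” for “Left”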

Mus musculus [10] = assay: Toxicity in ovariectomized ICR mouse assessed as spleen weight at 110.3 nmol/kg, po treated for 4 weeks measured after 1 day of last treatment; type: organism-based; settings: in vivo, 24 h
Summary of the method: (§3)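 OVX mice dosed orally once daily with 110.3 nmol/kg in 0.5% carboxymethylcellulose for 4 weeks. The day after the last dose, mice were anesthetized with pentobarbital (40.0 mg/kg ip) and killed; uteri, lungs, livers and spleens were removed and weighed directly and their morphology noted.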

Mus musculus [11] = assay: Toxicity in ovariectomized ICR mouse assessed as lung weight at 110.3 nmol/kg, po treated for 4 weeks measured after 1 day of last treatment; type: organism-based; settings: in vivo, 24 h; summary of the method: as §3
Mus musculus [12] = assay: Toxicity in ovariectomized ICR mouse assessed as kidney weight at 110.3 nmol/kg, po treated for 4 weeks measured after 1 day of last treatment; type: organism-based; settings: in vivo, 24 h
Mus musculus [13] = assay: Toxicity in ovariectomized ICR mouse assessed as liver weight at 110.3 nmol/kg, po treated for 4 weeks measured after 1 day of last treatment; type: organism-based; settings: in vivo, 24 h; summary of the method: as §3
Mus musculus [14] = assay: Toxicity in ovariectomized ICR mouse assessed as effect on tail bleeding time at 110.3 nmol/kg, po treated for 4 weeks measured after 30 mins of last treatment; type: organism-based; settings: in vivo, 0.5 h
Summary of the method: (§4)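 OVX mice received 110.3 nmol/kg orally in 0.5% carboxymethylcellulose daily for 4 weeks. At 30 and 90 min after the last dose, a 2 mm tail cut was made with the mouse in a tube holder; blood was blotted every 30 s until bleeding stopped, and the time was recorded as bleeding time.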

Mus musculus [15] = assay: Toxicity in ovariectomized ICR mouse assessed as effect on tail bleeding time at 110.3 nmol/kg, po treated for 4 weeks measured after 90 mins of last treatment; type: organism-based; settings: in vivo, 1.5 h; summary of the method: as §4
Mus musculus [16] = assay: Toxicity in ovariectomized ICR mouse assessed as effect on uterine weight at 110.3 nmol/kg, po treated for 4 weeks measured after 1 day of last treatment; type: organism-based; settings: in vivo, 24 h; summary of the method: as §3
Mus musculus [17] = assay: Antiosteoporosis activity in osteoporotic female mouse at 0.11 umol/kg, po; type: functional, organism-based
Summary of the method: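 Dose-finding pre-treatment: series of oral doses given to osteoporotic female mice; ex vivo anti-osteoporosis activity assessed to assign a general dose for all later experiments.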

Mus musculus [18] = assay: Toxicity in osteoporotic female mouse at 0.11 umol/kg, po; type: organism-based; settings: in vivo
Mus musculus [19] = species on record: Mus musculus; assay: Inhibition of ADP-induced platelet aggregation in osteoporotic female mouse by ex vivo platelet aggregation assay; type: functional, organism-based
Mus musculus [20] = species on record: Mus musculus; assay: Inhibition of PAF-induced platelet aggregation in osteoporotic female mouse by ex vivo platelet aggregation assay; type: functional, organism-based
Mus musculus [21] = assay: Antiosteoporosis activity in osteoporotic female mouse at 4 umol/kg, po; type: functional, organism-based
[22] = Stability in presence of pepsin at 37 degC after 4 hrs; type: ADME; settings: isolated protein

- Stability [1]: Unstable
Compound: N=C(N)NCCC[C@H](N)C(=O)NCC(=O)N[C@@H](CC(=O)O)C(=O)N[C@@H](Cc1ccccc1)C(=O)O (H-RGDF-OH)

Compound: C[C@]12CC[C@@H]3c4ccc(O)cc4CC[C@H]3[C@@H]1CC[C@@H]2OC(=O)CCC(=O)N[C@@H](CCCNC(=N)N)C(=O)NCC(=O)N[C@@H](CC(=O)O)C(=O)N[C@@H](Cc1ccccc1)C(=O)N[C@@H](CCCNC(=N)N)C(=O)NCC(=O)N[C@@H](CC(=O)O)C(=O)N[C@@H](Cc1ccccc1)C(=O)O ({Succinyl(O17-estradiol)}-RGDFRGDF-OH)
- Activity (Mus musculus [2]): 3.01 mM
- Activity (Mus musculus [3]): 3.01 mM
- Activity (Mus musculus [4]): 56.6 mg
- Activity (Mus musculus [5]): 36.87 mg
- Activity (Mus musculus [6]): 1.64 cm
- Activity (Mus musculus [7]): 64.36%
- Activity (Mus musculus [8]): 21.56%
- Activity (Mus musculus [9]): 0.625%
- Activity (Mus musculus [10]): 0.135 g
- Activity (Mus musculus [11]): 0.109 g
- Activity (Mus musculus [12]): 0.16 g
- Activity (Mus musculus [13]): 1.266 g
- Time (Mus musculus [14]): 584 s
- Time (Mus musculus [15]): 571 s
- Activity (Mus musculus [16]): 0.06 g
- Activity (Mus musculus [17]): Active
- Activity (Mus musculus [18]): Non-toxic

- IC50 (Mus musculus [19]): 0.31 µmol/kg
- IC50 (Mus musculus [20]): 0.26 µmol/kg
- Stability [22]: Stable
Compound: H-RGDFRGDF-OH
- Activity (Mus musculus [21]): inactive
